{"data": "Experimental data from different studies", "AMY2": "Pancreatic alpha-amylase (AMY2, Sus scrofa, UniProt P00690)", "D14": "D14 (Arabidopsis thaliana, UniProt Q9SQR3)", "EIF2AK3": "Eukaryotic translation initiation factor 2-alpha kinase 3 (EIF2AK3, Homo sapiens, UniProt Q9NZJ5)", "note": "Protocols differ between the studies behind these lines."}
{"Compound": "O=c1cc(-c2ccc(O)c(O)c2)oc2cc(O)cc(O)c12", "target": "AMY2", "assay": "enzyme activity, inhibitor", "conditions": "50 µM, 30 min", "measurement": "inhibition", "value": "97.5%"}
{"Compound": "CC1=CC(O/C=C2/C(=O)OC3c4ccccc4CC23)OC1=O (racemic)", "target": "D14", "assay": "thermal stability, DSF", "conditions": "1 µM", "measurement": "ΔTm", "value": "-0.035 °C"}
{"Compound": "Cc1cc(O)c(-c2ccc([C@@H](C)CN(C)C)cc2)c2c1[nH]c(=O)c1sccc12", "target": "EIF2AK3", "assay": "enzyme activity, inhibitor", "conditions": "0.1 µM", "measurement": "inhibition", "value": "-7.06%"}
{"Compound": "COc1ccc2oc(-c3ccc4nc(N)oc4c3)c/c(=N\\c3ccccc3NC(=O)CCN)c2c1", "target": "Receptor-interacting serine/threonine-protein kinase 1 (RIPK1, Homo sapiens, UniProt Q13546)", "assay": "binding", "conditions": "1 µM", "measurement": "remaining binding", "value": "110%"}
{"Compound": "COc1cc(O)c2c(c1)O[C@H](c1ccccc1)CC2=O", "target": "AMY2", "assay": "enzyme activity, inhibitor", "conditions": "50 µM, 30 min", "measurement": "inhibition", "value": "12.7%"}
{"Compound": "CC(=O)/C=C/C=C(C)/C=C/C1=C(C)CC(O)CC1(C)C (stereo in doubt)", "target": "D14", "assay": "thermal stability, DSF", "conditions": "1 µM", "measurement": "ΔTm", "value": "0.09 °C"}
{"Compound": "Cc1cc(S(=O)(=O)N[C@H]2CC[C@H](CN3CCN(c4ccc(C5CCC(=O)NC5=O)cc4F)CC3)CC2)ccc1Nc1ncc(C(F)(F)F)c(N2CCC[C@](C)(O)C2)n1 (stereo partly shown)", "target": "Cyclin-dependent kinase 4, with cyclin D1 (CDK4, Homo sapiens, UniProt P11802)", "assay": "binding, competition with immobilised ligand", "conditions": "1 µM", "measurement": "remaining binding", "value": "75%"}
{"Compound": "CC1=C(/C=C/C(C)=C/C=O)C(C)(C)C[C@H](O)C1", "target": "D14", "assay": "thermal stability, DSF", "conditions": "1 µM", "measurement": "ΔTm", "value": "0.28 °C"}
{"Compound": "O=c1cc(-c2ccccc2)oc2cc(O)cc(O)c12", "target": "AMY2", "assay": "enzyme activity, inhibitor", "conditions": "50 µM, 30 min", "measurement": "inhibition", "value": "22.3%"}
{"Compound": "CCCCC(=O)Nc1ccc(-c2ccc3ncn(CCC)c(=O)c3c2)cn1", "target": "Ephrin type-A receptor 5 (EPHA5, Homo sapiens, UniProt P54756)", "assay": "binding, competition with immobilised ligand", "conditions": "0.5 µM", "measurement": "remaining binding", "value": "84%"}
{"Compound": "O=C1C[C@@H](c2ccccc2)Oc2cc(O)cc(O)c21", "target": "AMY2", "assay": "enzyme activity, inhibitor", "conditions": "50 µM", "measurement": "inhibition", "value": "25.2%"}
{"Compound": "NC/C(=C\\F)COc1cccc(Cn2c(=S)[nH]c(=O)c3[nH]cnc32)c1", "target": "Muscarinic acetylcholine receptor M2 (CHRM2, Homo sapiens, UniProt P08172)", "assay": "ligand displacement, radioligand", "conditions": "10 µM", "measurement": "inhibition", "value": "< 50%"}
{"Compound": "C1=C/COCc2cc(ccc2OCCN2CCCC2)Nc2nccc(n2)-c2cccc(c2)COC/1", "target": "Myosin-IIIb (MYO3B, Homo sapiens, UniProt Q8WXR4)", "assay": "binding", "conditions": "0.1 µM", "measurement": "remaining binding", "value": "100%"}
{"Compound": "O=c1cc(-c2ccc(O)cc2)oc2cc(O)cc(O)c12", "target": "AMY2", "assay": "enzyme activity, inhibitor", "conditions": "50 µM", "measurement": "inhibition", "value": "87.5%"}
{"Compound": "C#Cc1cc(-c2cc(Nc3nc(N[C@@H](C)c4ccc(F)cn4)ncc3Cl)n[nH]2)ccc1C=O", "target": "EIF2AK3", "assay": "enzyme activity, inhibitor", "conditions": "0.2 µM", "measurement": "inhibition", "value": "16.5%"}
{"Compound": "CC1=C(/C=C/C(C)=C/C=O)C(C)(C)CCC1", "target": "D14", "assay": "thermal stability, DSF", "conditions": "1 µM", "measurement": "ΔTm", "value": "0 °C"}
